According to ChEMBL document CHEMBL3097999, “Synthesis and biological evaluation of novel substituted 1,3,4-thiadiazole and 2,6-di aryl substituted imidazo [2,1-b] [1,3,4] thiadiazole derivatives” (2014):

Key:
Type in all cases: functional
Details in all cases: read-out: DIZ
[1] = tested on: Escherichia coli; experiment: Antimicrobial activity against Escherichia coli at 0.5 mg/ml by well plate method
Summary of the method: (§1)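 Agar well-plate diffusion against E. coli, B. subtilis and P. aeruginosa. Test compounds dissolved in DMSO at 1 and 0.5 mg/mL and placed in wells. Streptomycin was the reference drug. Read-out is the zone of inhibition.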

[2] = tested on: Chrysosporium keratinophilum; experiment: Antimicrobial activity against Chrysosporium keratinophilum at 1 mg/ml by well plate method
Summary of the method: (§2)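 Fungal well-plate diffusion against Candida albicans, Aspergillus flavus and Chrysosporium keratinophilum. Compounds in DMSO at 1 and 0.5 mg/mL, with fluconazole as the reference drug. Activity scored as the zone of inhibition.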

[3] = tested on: Candida albicans; experiment: Antimicrobial activity against Candida albicans at 1 mg/ml by well plate method; summary of the method: as §2
[4] = tested on: Pseudomonas aeruginosa; experiment: Antimicrobial activity against Pseudomonas aeruginosa at 0.5 mg/ml by well plate method; summary of the method: as §1
[5] = tested on: Candida albicans; experiment: Antimicrobial activity against Candida albicans at 0.5 mg/ml by well plate method; summary of the method: as §2
[6] = tested on: Aspergillus flavus; experiment: Antimicrobial activity against Aspergillus flavus at 1 mg/ml by well plate method; summary of the method: as §2
[7] = tested on: Escherichia coli; experiment: Antimicrobial activity against Escherichia coli at 1 mg/ml by well plate method; summary of the method: as §1
[8] = tested on: Chrysosporium keratinophilum; experiment: Antimicrobial activity against Chrysosporium keratinophilum at 0.5 mg/ml by well plate method; summary of the method: as §2
[9] = tested on: Pseudomonas aeruginosa; experiment: Antimicrobial activity against Pseudomonas aeruginosa at 1 mg/ml by well plate method; summary of the method: as §1
[10] = tested on: Bacillus subtilis; experiment: Antimicrobial activity against Bacillus subtilis at 1 mg/ml by well plate method; summary of the method: as §1
[11] = tested on: Bacillus subtilis; experiment: Antimicrobial activity against Bacillus subtilis at 0.5 mg/ml by well plate method; summary of the method: as §1
[12] = tested on: Aspergillus flavus; experiment: Antimicrobial activity against Aspergillus flavus at 0.5 mg/ml by well plate method; summary of the method: as §2

Compound	zone of inhibition at 500 µg/mL [1]	zone of inhibition at 1000 µg/mL [2]	zone of inhibition at 1000 µg/mL [3]	zone of inhibition at 500 µg/mL [4]	zone of inhibition at 500 µg/mL [5]	zone of inhibition at 1000 µg/mL [6]	zone of inhibition at 1000 µg/mL [7]	zone of inhibition at 500 µg/mL [8]	zone of inhibition at 1000 µg/mL [9]	zone of inhibition at 1000 µg/mL [10]	zone of inhibition at 500 µg/mL [11]	zone of inhibition at 500 µg/mL [12]
CN1CCN(c2ccc(-c3nnc(NC(=O)C(C)(C)C)s3)cc2[N+](=O)[O-])CC1	3 mm	4 mm	4 mm	2 mm	2 mm	3 mm	5 mm	2 mm	3 mm	4 mm	3 mm	
CC(C)(C)C(=O)Nc1nnc(-c2ccc(N3CCC(c4ccc(C(F)(F)F)cc4)CC3)c([N+](=O)[O-])c2)s1	5 mm	7 mm	7 mm	6 mm	4 mm	8 mm	8 mm	5 mm	7 mm	7 mm	5 mm	5 mm
CC(C)(C)C(=O)Nc1nnc(-c2ccc(NC3CCCC3)c([N+](=O)[O-])c2)s1	4 mm	4 mm	5 mm	2 mm	2 mm	4 mm	6 mm	2 mm	3 mm	4 mm	3 mm	2 mm
CC(C)(C)C(=O)Nc1nnc(-c2ccc(NC3CCCCC3)c([N+](=O)[O-])c2)s1	8 mm	6 mm	9 mm	7 mm	7 mm	7 mm	10 mm	4 mm	9 mm	8 mm	6 mm	5 mm
CC(C)(C)C(=O)Nc1nnc(-c2ccc(NCc3ccc(F)cc3F)c([N+](=O)[O-])c2)s1	3 mm	7 mm	5 mm	2 mm	3 mm	6 mm	5 mm	5 mm	4 mm	4 mm	2 mm	4 mm
CC(C)(C)C(=O)Nc1nnc(-c2ccc(N3CCCC3)c([N+](=O)[O-])c2)s1	3 mm	5 mm	6 mm	4 mm	5 mm	6 mm	5 mm	3 mm	6 mm	3 mm	1 mm	4 mm
CC(C)(C)C(=O)Nc1nnc(-c2ccc(Nc3ccc(F)cc3)c([N+](=O)[O-])c2)s1	5 mm	5 mm	4 mm	4 mm	2 mm	3 mm	7 mm	4 mm	6 mm	5 mm	3 mm	2 mm
OC(Cn1cncn1)(Cn1cncn1)c1ccc(F)cc1F [FLUCONAZOLE]		17 mm	22 mm		20 mm	13 mm		15 mm				10 mm
CN[C@@H]1[C@H](O[C@H]2[C@H](O[C@H]3[C@H](O)[C@@H](O)[C@H](N=C(N)N)[C@@H](O)[C@@H]3N=C(N)N)O[C@@H](C)[C@]2(O)C=O)O[C@@H](CO)[C@H](O)[C@H]1O [STREPTOMYCIN]	17 mm			15 mm			19 mm		19 mm	22 mm	19 mm	
